From PubChem
In the library only some 3.6% were active in any assay of this set; here they are far more common.
IMP-1 inhibitor: IMP-1 metallo-beta-lactamase inhibitors, primary screen, biochemical, epi-absorbance readout, Pseudomonas aeruginosa enzyme. metallo-beta-lactamase IMP-1 (Pseudomonas aeruginosa). purified IMP-1, nitrocefin hydrolysis, epi-absorbance fluorescence. inhibition, % at 5.6 µM. 0.45% of 290,000 active. AID 1556, 2009;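 active = inhibition above the mean plus 3 SD of all compounds in the same screening run, cut at about 4.5% in these data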
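System: purified IMP-1 / Input: IMP-1 dispensed at 0.2 nM / Medium: 50 mM HEPES pH 7.1, 50 µM ZnSO4, 0.05% Brij 35 / Timing: 15 min enzyme–compound preincubation, then 25 min nitrocefin reaction, 25 °C / Technique: plate fluorescence quenching by hydrolysis product, ex 480/em 530 nm / Repeats: singlicate testing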
VIM-2 inhibitor: VIM-2 metallo-beta-lactamase inhibitors, primary screen, biochemical, epi-absorbance readout, Pseudomonas aeruginosa enzyme. inhibition, % at 5.6 µM. 0.89% of 290,000 active. purified VIM-2, nitrocefin hydrolysis, epi-absorbance fluorescence;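 active = inhibition above the mean of all tested compounds plus 3 SD, cutoff set per screening run, cut at about 7.5% in these data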;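 also: red hydrolysis product quenches plate fluorescence so inhibitors raise well fluorescence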
PAFAH2 inh: PAFAH2 enzyme inhibitors, primary screen, biochemical, fluorescence polarization, human; inhibition, % at 3.39 µM; AID 492956, 2010; recombinant PAFAH2, FP-rhodamine activity probe; 0.99% of 340,000 active;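 active = inhibition above the mean over all tested compounds plus 3 SD, cut at about 30% in these data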;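 also: inhibitors block probe labeling of enzyme so polarization drops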
pPAFAH inh: pPAFAH enzyme inhibitors, primary screen, biochemical, fluorescence polarization, human; Platelet-activating factor acetylhydrolase (Homo sapiens), Q13093; recombinant pPAFAH, FP-rhodamine probe fluorescence polarization; inhibition, % at 3.39 µM; 1.5% of 330,000 active; AID 463082, 2010;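 active = inhibition above the mean inhibition across the screen plus 3 SD, cut at about 25% in these data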;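 also: inhibitors block binding of the rhodamine activity-based probe so polarization drops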
Target sequence (Q13093 whole entry, looked up): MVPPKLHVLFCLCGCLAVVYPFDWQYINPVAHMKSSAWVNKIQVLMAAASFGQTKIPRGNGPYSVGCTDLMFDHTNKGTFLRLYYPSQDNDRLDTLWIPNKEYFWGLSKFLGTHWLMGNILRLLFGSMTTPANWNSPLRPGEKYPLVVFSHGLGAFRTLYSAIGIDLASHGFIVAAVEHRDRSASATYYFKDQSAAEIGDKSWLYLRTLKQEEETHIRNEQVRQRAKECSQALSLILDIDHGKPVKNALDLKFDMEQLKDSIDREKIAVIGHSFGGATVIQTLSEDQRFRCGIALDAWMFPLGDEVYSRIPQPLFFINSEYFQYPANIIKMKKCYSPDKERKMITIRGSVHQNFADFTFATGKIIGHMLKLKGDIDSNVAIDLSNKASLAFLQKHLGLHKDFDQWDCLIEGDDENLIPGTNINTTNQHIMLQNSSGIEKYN
PAFAH1B2 inh: PAFAH1B2 enzyme inhibitors, primary screen, biochemical, fluorescence polarization, human; Platelet-activating factor acetylhydrolase IB subunit alpha2 (Homo sapiens), P68402; recombinant PAFAH1B2, FP-rhodamine activity probe; inhibition, % at 3.39 µM; 1.2% of 340,000 active;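 active = inhibition above the mean of all tested compounds plus 3 SD, cut at about 24% in these data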
PAFAH1B3 FP inh: PAFAH1B3 enzyme inhibitors, primary screen, biochemical, fluorescence polarization, human; recombinant PAFAH1B3, FP-rhodamine probe; inhibition, % at 3.39 µM; Platelet-activating factor acetylhydrolase IB subunit alpha1 (Homo sapiens), Q15102; 0.28% of 340,000 active;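 active = inhibition above the screen-wide average of all tested compounds plus 3 SD, cut at about 25% in these data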
Target sequence (Q15102 whole entry, looked up): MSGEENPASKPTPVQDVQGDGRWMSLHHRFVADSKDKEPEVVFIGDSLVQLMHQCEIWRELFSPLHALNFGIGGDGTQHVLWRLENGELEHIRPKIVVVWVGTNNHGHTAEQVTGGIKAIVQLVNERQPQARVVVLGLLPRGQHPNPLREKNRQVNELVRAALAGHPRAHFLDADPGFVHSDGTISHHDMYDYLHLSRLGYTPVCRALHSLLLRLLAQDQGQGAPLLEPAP
VIM-2 confirm: P. aeruginosa VIM-2 enzyme inhibition – biochemical, epi-absorbance, HTS, confirmation. purified VIM-2 enzyme, nitrocefin absorbance. 73% of 200 active. inhibition, % at 5.6 µM. shares compounds with IMP-1 inhibitor; in the data active = inhibition above about 8%
TEM-1 inh 2: Serine beta-lactamase TEM-1 inhibition, biochemical epi-absorbance counter-screen for IMP-1/VIM-2 inhibitor program; shares compounds with IMP-1 inhibitor; TEM-1 beta-lactamase, nitrocefin absorbance inhibition; inhibition, % at 5.6 µM; 50% of 200 active; AID 2184, 2009; in the data active = inhibition above about 0.66%
IMP-1 confirm: IMP-1 metallo-beta-lactamase inhibitors, confirmation, biochemical, epi-absorbance, hits shared with VIM-2 screen; shares compounds with IMP-1 inhibitor; purified IMP-1 enzyme, absorbance substrate hydrolysis; inhibition, % at 5.6 µM; 60% of 200 active; in the data active = inhibition above about 4.9%
pPAFAH FP conf: pPAFAH (PLA2G7) enzyme inhibitors, confirmation, biochemical, fluorescence polarization, human; shares compounds with pPAFAH inh; recombinant pPAFAH, FP-Rh probe fluorescence polarization; inhibition, % at 3.39 µM; 72% of 2,300 active; AID 463230, 2010;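 active = mean inhibition of the triplicate above the hit cutoff set for the earlier primary screen, cut at about 25% in these data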
Large screens that a line does not name were inactive (follow-up assays come after a bar, where shown).

CC1(c2ccccc2)NC(=O)N(CC(=O)N(CC(=O)Nc2ccccc2C(F)(F)F)Cc2ccco2)C1=O (configuration not stated)	none (no result: IMP-1 inhibitor, VIM-2 inhibitor, pPAFAH inh)
COc1cc(OC)c(C(=O)OCN2C(=O)c3ccccc3C2=O)cc1OC	none
O=C(c1cc(-c2ccccc2)on1)N1CCCc2ccccc21	none
c1ccc(-c2nc(NCc3ccco3)c3ccccc3n2)nc1	IMP-1 inhibitor 8.8, VIM-2 inhibitor 15 | VIM-2 confirm 13 | TEM-1 inh 2 inactive | IMP-1 confirm inactive
COc1ccc(N=Nc2nc3ccc(Br)cc3n2C)cc1	IMP-1 inhibitor 25, VIM-2 inhibitor 26 | VIM-2 confirm inactive | TEM-1 inh 2 inactive | IMP-1 confirm inactive
CCN(CC)c1ccc2cc(C=O)c(=O)oc2c1	IMP-1 inhibitor 15, VIM-2 inhibitor 15 | VIM-2 confirm 16 | TEM-1 inh 2 15 | IMP-1 confirm 12
NC(=O)c1cccc(N=Cc2cc(Cl)cc(Cl)c2O)c1	none (no result: pPAFAH inh)
CCN1/C(=C/C=C/c2oc3ccc4ccccc4c3[n+]2CC)Oc2ccc3ccccc3c21	IMP-1 inhibitor 33, VIM-2 inhibitor 13, pPAFAH inh 42 (no result: PAFAH2 inh, PAFAH1B2 inh, PAFAH1B3 FP inh) | VIM-2 confirm 9.9 | TEM-1 inh 2 18 | IMP-1 confirm 14
O=[n+]1c2c(n([O-])c3ccccc31)CCCC2	IMP-1 inhibitor 35, VIM-2 inhibitor 13 | VIM-2 confirm inactive | TEM-1 inh 2 inactive | IMP-1 confirm inactive
O=C(CCN1C(=O)C2CC=CCC2C1=O)Nc1cccc(Cl)c1 (configuration not stated)	none
CCN(CC(=O)Nc1c(F)cccc1F)C(=O)c1nc2nc(C)cc(C)n2n1	none (no result: IMP-1 inhibitor, VIM-2 inhibitor, pPAFAH inh)
CC(C)(C)Nc1nc(Cl)nc(N(C#N)CN2C(=O)c3ccccc3S2(=O)=O)n1	IMP-1 inhibitor 11, VIM-2 inhibitor 12 | VIM-2 confirm inactive | TEM-1 inh 2 inactive | IMP-1 confirm inactive
CC(C)(C)C1C=C(Sc2ccccc2)C(=O)O1 (configuration not stated)	IMP-1 inhibitor 51, VIM-2 inhibitor 8.8 | VIM-2 confirm inactive | TEM-1 inh 2 inactive | IMP-1 confirm 15
Nc1ccc2nc3c(=O)n(CCc4ccccc4)c(=O)[nH]c3nc2c1	IMP-1 inhibitor 11, VIM-2 inhibitor 9.1 (no result: PAFAH2 inh, PAFAH1B2 inh, PAFAH1B3 FP inh) | VIM-2 confirm 19 | TEM-1 inh 2 33 | IMP-1 confirm 18
COc1cccc(/C=C2/CCC(CN(C)C)C2=O)c1 (configuration not stated)	none (no result: IMP-1 inhibitor, VIM-2 inhibitor, pPAFAH inh)
O/C=c1\ccc2cccc3nc(C(F)(F)F)nc1c23	IMP-1 inhibitor 6.8, VIM-2 inhibitor 21, pPAFAH inh 40 | VIM-2 confirm 33 | TEM-1 inh 2 5.0 | IMP-1 confirm 11 | pPAFAH FP conf inactive
CCOc1cccc2cc(C(=O)NCc3ccc(Cl)cc3)c(=N)oc12	none
CCN(CC)c1ccc2c(-c3ccc(S(=O)(=O)O)cc3S(=O)(=O)[O-])c3ccc(=[N+](CC)CC)cc-3oc2c1	IMP-1 inhibitor 104, VIM-2 inhibitor 104, PAFAH2 inh active, pPAFAH inh 173, PAFAH1B2 inh 174, PAFAH1B3 FP inh active | VIM-2 confirm 85 | TEM-1 inh 2 150 | IMP-1 confirm 80
O=C(NC1CC1)C1CCN(c2ncnc3c2sc2cccc(F)c23)CC1	IMP-1 inhibitor 5.1, VIM-2 inhibitor 14 | VIM-2 confirm 28 | TEM-1 inh 2 inactive | IMP-1 confirm inactive
Cc1ccc(NC(=O)Cn2nnc(C(=O)NCCc3ccccc3)c2N)c(C)c1	none
CC1=CC2=NC(=O)/C(=C/c3coc4ccc(Cl)cc4c3=O)C(=N)N2O1	IMP-1 inhibitor 9.4, VIM-2 inhibitor 13 | VIM-2 confirm 7.8 | TEM-1 inh 2 inactive | IMP-1 confirm inactive
CC(=O)NCc1ccc(-c2nc3ccccc3s2)cc1	none
Cc1cccc(N2C(=O)c3cccc4c(N)ccc(c34)C2=O)c1	IMP-1 inhibitor 25, VIM-2 inhibitor 21 | VIM-2 confirm 21 | TEM-1 inh 2 31 | IMP-1 confirm 19
Nc1ccc2c3c(cccc13)C(=O)N(c1ccccc1)C2=O	IMP-1 inhibitor 37, VIM-2 inhibitor 35 (no result: pPAFAH inh) | VIM-2 confirm 35 | TEM-1 inh 2 47 | IMP-1 confirm 33
O=C(Oc1ccc(-c2nnco2)cc1)C1CCN(C(=O)c2ccc(F)cc2)CC1	none
Nc1cccc(N2C(=O)c3cccc4c(N)ccc(c34)C2=O)c1	IMP-1 inhibitor 18, VIM-2 inhibitor 22 | VIM-2 confirm 18 | TEM-1 inh 2 21 | IMP-1 confirm 14
Cc1ccc(NC(=O)C2CCCN(S(=O)(=O)c3ccc4[nH]c(=O)ccc4c3)C2)c(C)c1 (configuration not stated)	none
C/C(=N\O)c1ccc2c3c([nH]c2c1)CCCC3	IMP-1 inhibitor 8.6, VIM-2 inhibitor 23 | VIM-2 confirm 37 | TEM-1 inh 2 inactive | IMP-1 confirm 4.8
COCc1cccc(C2=CC(=O)C[C@H](c3ccc(F)cc3)C2)c1	none (no result: IMP-1 inhibitor, VIM-2 inhibitor)
CSC[C@H](NC(=O)COc1cc2c(c3oc(=O)cc(C)c13)CCC(C)(C)O2)C(=O)O	none
COc1ccccc1N1N=C(c2ccc([N+](=O)[O-])cc2)CC1c1ccccc1 (configuration not stated)	IMP-1 inhibitor 35, VIM-2 inhibitor 31 | VIM-2 confirm 18 | TEM-1 inh 2 27 | IMP-1 confirm 16
Cc1ccc(S(=O)(=O)N2CCOCC2)cc1NC(=O)COC(=O)c1ccc(Cl)nc1	none (no result: IMP-1 inhibitor, VIM-2 inhibitor)
O=C(Nc1nc2nc(-c3ccccc3)cc(=O)n2[nH]1)c1ccccc1	none
N=C1/C(=C\c2coc3ccccc3c2=O)C(=O)N=C2SC=CN12	IMP-1 inhibitor 8.6, VIM-2 inhibitor 9.3 | VIM-2 confirm 16 | TEM-1 inh 2 3.6 | IMP-1 confirm 12
O=C(NC(=S)NC(CO)c1ccccc1)c1ccc(F)cc1 (configuration not stated)	none
O=C(CCCn1c(SCC(=O)NC2CCCCC2)nc2ccccc2c1=O)NCC1CCCO1 (configuration not stated)	none
